The source of these data is the RNAGym collection of RNA variant scans (doi:10.1126/science.aae0568).

To fix the notation:
B1: tRNA (parent)
chain: GUUCCGUUGGCGUAAUGGUAACGCGUCUCCCUCCUAAGGAGAAGACUGCGGGUUCGAGUCCCGUACGGAACG

This sample holds only a part of the variants without activity.

The data set covers variants of B1. The experiment in a line: yeast fitness relative to wild type (ratio to wild type); higher = fitter; tRNA-Arg(CCU), competitive growth, 37 C, YPD. An outline of the steps:
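Amplicons of the tRNA-Arg(CCU) gene were sequenced, 100-nucleotide paired-end, from the start population and from each end population of a pooled yeast competition. The competition, in six parallel replicates, lasted 24 hours in YPD at 37°C. Fitness relative to wild type was calculated from changes in genotype frequencies. Genotypes had to have ≥ 100 starting reads, and estimates < 0.5 were set to 0.5.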
Consider GUUCCGUUGGCGUAAUGGUAACGCGUUUCACUCCUAAGGAGAAGACUGCGGGUUCGAGUCCCGUACGGAACG, for which the yeast fitness was 0.773.

In the case of GUUCCGUUGGCGUAAUGGUAACGCGUUUCUCUCCUAAGGAGAAGACUGCGGGUUCGAGUCCCGUACGGAACG, the yeast fitness came to 0.825.

For GUUCCGUUGGCGUAAUGGUAACGCGUUUCCCUACUAAGGCGAAGACUGCGGGUUCGAGUCCCGUACGGAACG, the yeast fitness was determined as 0.574.

In the case of GUUCCGUUGGCGUAAUGGUAACGCGUUUCUCUCCUAAGGUGAAGACUCCGGGUUCGAGUCCCAUACGGAACG, the yeast fitness is 0.535.

In the case of GUUCCGUUGGCGUAAUGGUAACGCGUUUCCCUCCUAAGGAGAUGACUGCGGGUUUGAGUCCCGUACGGCACG, the yeast fitness is at most 0.5.

With GUUCCGUUGGCGUAAUGGUAACGCGUUUCCGUCCUAAGGAGAAGACUGCGGGUUCGAGUCCCGUACGGUACG, the yeast fitness stood at 0.624.

Turning to GUUCCGUUGGCGUAAUGGUAACGCGUUUCCCUUCUAAGGAGAAGACUGCGAGUUCGAGUCCCGUACGGAACG, the yeast fitness stood at 0.612.

On to GUUCCGUUGGCGUAAUGGUAACGCGUUUCCAUCCUAAGGAGAAGACUGCGGGUUCGUGUCCCGUACGGAACG, for which the yeast fitness is at most 0.5.

Consider GUUCCGUUGGCGUAAUGGUAACGCGUUUCCGUCCUAAGGAGACGACUGGGGCUUCGAGACCCGUACGGAACG, for which the yeast fitness turned out to be 0.54.

In the case of GUUCCGUUGGCGUAAUGGUAACGCGUUUCCGUCCUAAGGAGACGACUGGGGCUUCGAGGCCCGUACGGAACG, the yeast fitness is at most 0.5.

As for GUUCCGUUGGCGUAAUGGUAACGCGUUUCUCUCCUAAGGAGAAGACUGCGGGAUCGAGUCCCGUACGGCACG, the yeast fitness was 0.507.

For GUUCCGUUGGCGUAAUGGUAACGCGUUUGCCUCCUAAGGAGGAGACUGCGGGUUCGAGUCCCGUACGGAACG, the yeast fitness is at most 0.5.

For the variant GUUCCGUUGGCGUAAUGGUAACGCGUUUUCCUCCUAAGGAGAAGACUGGGGGUUCGAGUCCCGUACGGGACG, the yeast fitness is at most 0.5.

Take GUUCCGUUGGCGUAAUGGUAACGCGUUUCCCUCCUAAGGAGAAGCCUGCGGGUUGGACUCCCGUACGGAACG: the yeast fitness was at most 0.5.

Consider GUUCCGUUGGCGUAAUGGUAACGCGUUUCCCUCCUAAGGAGAAGGCUGGGGGUUCGAGUCCCGUCCGGAACG, for which the yeast fitness was at most 0.5.

Regarding GUUCCGUUGGCGUAAUGGUAACGCGUUUCCAUCCUAAGGAGAACACUGCGGGUUCGAGUCCCGUACGGAGCG, the yeast fitness was at most 0.5.

For GUUCCGUUGGCGUAAUGGUAACGCGUUUCCGUCCUAAGGAGAAGACUGCGGGUUGGAGUCCCGUACGGAACG, the yeast fitness was at most 0.5.

Consider GUUCCGUUGGCGUAAUGGUAACGCGUUUCCCUUCUAAGGAGAAGACUGCGGGUUCGAGUGCCGUACGGAACG, for which the yeast fitness is 0.628.

Regarding GUUCCGUUGGCGUAAUGGUAACGCGUUUCCCUCAUAAGGAGAAGACUGCGGGUUCGAGUCCCGUACGGAACG, the yeast fitness came out at 0.728.

Regarding GUUCCGUUGGCGUAAUGGUAACGCGUUUCGCUCCUAAGGCGAAAACUGCGGAUUCGAGUCCCGUACGGAUCG, the yeast fitness was at most 0.5.

GUUCCGUUGGCGUAAUGGUAACGCGUUUACCUCCUUAGGCGAAGACUGCGGCUUCGAGUCCCGUACGGAACG: the yeast fitness came out at 0.583.

Consider GUUCCGUUGGCGUAAUGGUAACGCGUUUCCCUCCUAAGGAGAAGACUGCGGGUUCGAGUCCCGUCCGGACCG, for which the yeast fitness was determined as 0.69.

As to GUUCCGUUGGCGUAAUGGUAACGCGUUUUCCUCCUAAGGAGAAGACUGCGGGUUCGAGUUCCGUACGGGACG, the yeast fitness came out at 0.565.

For GUUCCGUUGGCGUAAUGGUAACGCGUUUCCCUUCUAAGGCGAAGACUGCGGGUUAGAGUCCCGUACGGAACG, the yeast fitness is at most 0.5.

Turning to GUUCCGUUGGCGUAAUGGUAACGCGUUUACCUCCUAACGAGAAGACUGCGGGUUCGGGUCCCGUCAGGAACG, the yeast fitness was at most 0.5.

Regarding GUUCCGUUGGCGUAAUGGUAACGCGUUUCGCCCCUAAGGAGAAGACUGCGGGUUCGAGUCCCGUACGGAUCG, the yeast fitness was 0.585.

Regarding GUUCCGUUGGCGUAAUGGUAACGCGUUUCCCUGCUAAGGAGAAGACUGCGGGUUGGAGUCUCGUACGGAACG, the yeast fitness is 0.539.

GUUCCGUUGGCGUAAUGGUAACGCGUUUGCCUCCUAAGGAGAAGACUGCGGGUUCGAGUCUCGUACGGAACG: the yeast fitness was found to be 0.675.

Take GUUCCGUUGGCGUAAUGGUAACGCGUUUCUCUCGUACGGAGAAGACUGCGGGUUCGGGUCACGUACGGAACG: the yeast fitness is at most 0.5.

On to GUUCCGUUGGCGUAAUGGUAACGCGUUUCCCUGGUAAGGAGAAAACUGCAGAUUCAAGUCCCGUACGGAACG, for which the yeast fitness was at most 0.5.

For the variant GUUCCGUUGGCGUAAUGGUAACGCGUUUCCUUCCUAAGGAGAAGACUGCGGGCUCGAGUCCCGUACGGAUCG, the yeast fitness was at most 0.5.

In the case of GUUCCGUUGGCGUAAUGGUAACGCGUUUCGCUCCUAAGGGGAAGACUGCGCGUUCGAGUCCCGCACGGAACG, the yeast fitness was at most 0.5.

Turning to GUUCCGUUGGCGUAAUGGUAACGCGUUUCUCUCCUAAGGAGAAGACUGCGGGUUCGAGUCCAGUACGGAACG, the yeast fitness came to 0.564.

For the variant GUUCCGUUGGCGUAAUGGUAACGCGUUUCCCUCCUAAGGAGAAGACUGCGGGUUCGAGUCCCGUACGGAUCG, the yeast fitness was 0.988.

Take GUUCCGUUGGCGUAAUGGUAACGCGUUUCCCUCCUAAGGAGAAGACUGCGGGUUCGAGUCCCGUACGGAGCG: the yeast fitness was 0.988.

Take GUUCCGUUGGCGUAAUGGUAACGCGUUUCCCUCCUAAGGAGAAGACUGCGGGUUCGAGUCCCGUACGGACCG: the yeast fitness came out at 1.03.

With GUUCCGUUGGCGUAAUGGUAACGCGUUUCCCUGCUAAGGAGAGGACUGCGGGCUCGGGUCUUGUACGGAGCG, the yeast fitness is at most 0.5.
